Published values collected from several papers.
Protocols differ between the studies behind these lines.
Target: Phosphorylase b kinase gamma catalytic chain, skeletal muscle/heart isoform (PHKG1, Homo sapiens, UniProt Q16816)

Cn1cc(-c2cccc(N3CCc4c(sc5c4CC(C)(C)C5)C3=O)c2CO)cc(Nc2ccncn2)c1=O
inhibition (enzyme activity; inhibitor; 1 µM): 6%

O=c1[nH]c2ccccc2n1C1CCN(Cc2ccc(-c3[nH]c4cc5ncnc5cc4nc3-c3ccccc3)cc2)CC1
remaining signal (cell-free assay; 0.5 µM): 106%

Cn1cc(-c2cc(F)cc(N3CCn4c(cc5c4CCCC5)C3=O)c2CO)cc(Nc2ccc(N3CCN(C4COC4)CC3)cn2)c1=O
inhibition (enzyme activity; inhibitor; 0.1 µM): 6%

Cn1cncc1[C@@](O)(COc1ccc(C#N)cc1-c1ccc(OC(F)(F)F)cc1)c1ccc(C#N)cc1
remaining binding (cell-free assay; competition with immobilised ligand; 1 µM): 95%

Nc1ncc(-c2nc(N3CCOCC3)nc(N3CCOCC3)n2)c(C(F)F)n1
remaining binding (binding; competition with immobilised ligand; 10 µM): 94%

N#CC1(c2ccccn2)CCN(Cc2cc(C(=O)O)c(=O)n3ccccc23)CC1
remaining binding (cell-free assay; competition with immobilised ligand; 1 µM): 100%

Cc1nn(C)cc1-c1nc2c(N3CCN(Cc4ccc(Cl)cc4)CC3)c(Cl)cnc2[nH]1
remaining binding (binding; competition with immobilised ligand; 1 µM): 100%

CC(C)(C)c1cc(C=C(C#N)C#N)cc(Br)c1O
remaining activity (enzyme activity; inhibitor; 0.5 µM): 96.7%

COc1cc(Nc2ncc(F)c(Nc3ccc4c(n3)NC(=O)C(C)(C)O4)n2)cc(OC)c1OC
inhibition (binding; 10 µM): 29%

COc1ncccc1-c1cnn2ccc(N3CCN(C(=O)OC(C)C)CC3)nc12
remaining binding (binding; competition with immobilised ligand; 1 µM): 100%
